In ChEMBL document CHEMBL1148717, “Design, synthesis, and biological evaluation of Plasmodium falciparum lactate dehydrogenase inhibitors” (J Med Chem, 2007) one finds IC50 and Ratio IC50 data, which are given here for nine compounds.

Test [1] deals with Lactate dehydrogenase (Plasmodium falciparum, UniProt Q0PJ46). Kind of test: Inhibition of Plasmodium falciparum LDH. The gist of the method:
(§1)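 Recombinant P. falciparum LDH and MDH, bovine heart LDH, and porcine heart mitochondrial and cytosolic MDH were each assayed in 50 mM potassium phosphate (pH 7.0) with 200 µM pyruvate. Reactions were started with 250 µM NADH, and the fall in A340 was followed for 5 min at 25 °C. Compounds were first screened at 50 and 100 µg/mL. Those giving over 50% inhibition at 50 µg/mL were retested for IC50.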

Test [2] concerns the target T1, Malate dehydrogenase, mitochondrial (Sus scrofa, UniProt P00346).
T1 sequence (P00346 whole entry): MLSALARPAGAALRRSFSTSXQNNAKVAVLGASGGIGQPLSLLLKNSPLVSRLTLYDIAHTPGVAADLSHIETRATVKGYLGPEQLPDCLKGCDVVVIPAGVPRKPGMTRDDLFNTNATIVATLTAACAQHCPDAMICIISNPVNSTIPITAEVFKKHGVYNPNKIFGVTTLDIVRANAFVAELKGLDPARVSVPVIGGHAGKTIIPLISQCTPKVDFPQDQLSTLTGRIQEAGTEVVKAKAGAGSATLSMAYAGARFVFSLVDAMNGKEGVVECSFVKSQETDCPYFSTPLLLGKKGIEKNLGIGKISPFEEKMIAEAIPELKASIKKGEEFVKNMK
Kind of test: Inhibition of pig heart mitochondrial MDH. The gist of the method:
as §1

In test [3] the target is T2, Malate dehydrogenase, cytoplasmic (Sus scrofa, UniProt P11708).
T2 sequence (P11708 whole entry): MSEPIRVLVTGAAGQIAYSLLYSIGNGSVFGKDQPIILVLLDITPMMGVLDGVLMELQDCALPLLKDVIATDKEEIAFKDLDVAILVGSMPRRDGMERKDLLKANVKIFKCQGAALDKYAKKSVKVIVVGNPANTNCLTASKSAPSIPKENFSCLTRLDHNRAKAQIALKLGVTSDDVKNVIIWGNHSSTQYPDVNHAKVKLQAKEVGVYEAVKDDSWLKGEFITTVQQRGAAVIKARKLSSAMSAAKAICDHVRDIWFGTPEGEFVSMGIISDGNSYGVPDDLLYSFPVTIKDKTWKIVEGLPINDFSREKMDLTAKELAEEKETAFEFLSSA
Kind of test: Inhibition of pig cytosolic MDH. Put shortly: as §1

For test [4], the target named is T3, Malate dehydrogenase (Plasmodium falciparum, UniProt Q6VVP7).
T3 sequence (Q6VVP7 whole entry): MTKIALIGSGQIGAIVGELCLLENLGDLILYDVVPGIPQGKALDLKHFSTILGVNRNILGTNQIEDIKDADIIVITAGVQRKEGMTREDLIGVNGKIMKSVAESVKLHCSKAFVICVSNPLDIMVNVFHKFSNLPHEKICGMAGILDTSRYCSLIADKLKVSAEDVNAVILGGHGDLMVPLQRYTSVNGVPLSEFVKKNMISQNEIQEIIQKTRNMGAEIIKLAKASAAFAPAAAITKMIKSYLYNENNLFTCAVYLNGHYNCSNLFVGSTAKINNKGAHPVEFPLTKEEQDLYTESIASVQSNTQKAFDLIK
Briefly: Inhibition of Plasmodium falciparum MDH. The gist of the method: as §1

Test [5] is described as follows: Inhibition of bovine heart LDH. Also noted: species or system Bos taurus.
Test [6] can be described thus: Selectivity for Plasmodium falciparum LDH over bovine heart LDH.

A value given as a limit tells only on which side of the number the result lay.

Chain of Lactate dehydrogenase (Q0PJ46 whole entry): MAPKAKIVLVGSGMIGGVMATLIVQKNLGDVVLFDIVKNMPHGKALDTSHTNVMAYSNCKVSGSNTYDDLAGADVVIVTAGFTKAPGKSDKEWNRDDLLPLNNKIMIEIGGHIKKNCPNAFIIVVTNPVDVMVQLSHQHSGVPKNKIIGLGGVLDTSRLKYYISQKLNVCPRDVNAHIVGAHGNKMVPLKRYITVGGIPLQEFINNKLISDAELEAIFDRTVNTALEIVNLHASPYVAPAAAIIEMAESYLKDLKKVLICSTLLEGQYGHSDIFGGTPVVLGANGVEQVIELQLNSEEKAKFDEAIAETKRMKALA

With `O=C(O)C(=O)Nc1ccc(CCOc2cc(O)c3c(=O)cc(C(=O)O)oc3c2)cc1`, the IC50 in test [1] (read-out: IC50) was more than 241 µM; in test [2], 96.7 µM; in test [3], “Not Active”; in test [4] (read-out: IC50), more than 241 µM.

Take `NC(=O)C(=O)O` [OXAMATE]: the IC50 in test [1] (read-out: IC50) was 92.5 µM; in test [2] it was more than 2000 µM; in test [3] (read-out: IC50), more than 2000 µM; in test [4] (read-out: IC50), more than 2000 µM.

With `Cc1cc2c(C(C)C)c(O)c(O)c(C=O)c2c(O)c1-c1c(C)cc2c(C(C)C)c(O)c(O)c(C=O)c2c1O` [GOSSYPOL], the IC50 in test [1] (read-out: IC50) was found to be 2.64 µM; in test [2], 2.8 µM; in test [3] (read-out: IC50) it was 5.8 µM; in test [5] (read-out: IC50) it was 9.54 µM; in test [4] (read-out: IC50), 2.03 µM.

On to `COc1cc(CCOc2cc(O)c3c(=O)cc(C(=O)O)oc3c2)ccc1NC(=O)C(=O)O`, for which the IC50 in test [1] (read-out: IC50) is 191 µM; in test [2], more than 225 µM; in test [3], “Not Active”; in test [4] (read-out: IC50) it was more than 225 µM.

For the compound `COc1cc(COc2cc(O)c3c(=O)cc(C(=O)O)oc3c2)ccc1NC(=O)C(=O)O`, the IC50 in test [1] (read-out: IC50) was 87.3 µM; in test [2] it was 64 µM; in test [3] (read-out: IC50), more than 232 µM; in test [4] (read-out: IC50), 48.3 µM.

As for `N#Cc1cc(CCOc2cc(O)c3c(=O)cc(C(=O)O)oc3c2)ccc1NC(=O)C(=O)O`, the half-maximal inhibitory concentration (IC50) result was “Not Active” in test [1]; 17.1 µM in test [2]; 13.6 µM in test [3] (read-out: IC50); “Not Active” in test [5]; “Not Active” in test [4].

Consider `COc1ccc(CNC(=O)c2cc(=O)c3c(O)cc(OCCc4ccc(NC(=O)C(=O)O)c(OC)c4)cc3o2)cc1`, for which the IC50 in test [1] (read-out: IC50) is 1.75 µM; in test [2], 0.39 µM; in test [3] (read-out: IC50), 6.31 µM; in test [5] (read-out: IC50), 11.4 µM; in test [4] (read-out: IC50), 2.66 µM.

In the case of `COc1ccc(CNC(=O)c2cc(=O)c3c(O)cc(OCCc4ccc(NC(=O)C(=O)O)c(C#N)c4)cc3o2)cc1`, the IC50 is 8.25 µM in test [1] (read-out: IC50); 5.91 µM in test [2]; 10.9 µM in test [3] (read-out: IC50); more than 179 µM in test [5] (read-out: IC50); 86.9 µM in test [4] (read-out: IC50). The Ratio IC50 in test [6] is 22.

As for `COc1ccc(CNC(=O)c2cc(=O)c3c(O)cc(OCCc4ccc(NC(=O)C(=O)O)cc4)cc3o2)cc1`, the IC50 in test [1] (read-out: IC50) was 3.13 µM; in test [2], 2.72 µM; in test [3] (read-out: IC50), 4.88 µM; in test [5] (read-out: IC50) it was more than 187 µM; in test [4] (read-out: IC50) it was 6.76 µM. Besides, the Ratio IC50 in test [6] came out at 59.

The term IC50 denotes the point on the concentration scale where inhibition reaches its midpoint.
